Experimental data of several laboratories.
Each line is one published result; the experiments were not run side by side.
Target: Serine/threonine-protein kinase PAK 6 (PAK6, Homo sapiens, UniProt Q9NQU5)

SMILES | effect on | action | method | concentration | quantity | result
CC(C)(O)[C@H]1CC[C@H](Nc2ccc3ncc(-c4cccc(C(F)(F)F)c4)n3n2)CC1 | enzyme activity | inhibitor |  | 1 µM | remaining activity | 101%
CCCS(=O)(=O)Nc1ccc(F)c(C(=O)c2c[nH]c3ncc(-c4ccc(Cl)cc4)cc23)c1F | enzyme activity | inhibitor |  | 1 µM | inhibition | < 20%
CC(C)(C)c1nc(-c2cccc(NS(=O)(=O)c3c(F)cccc3F)c2F)c(-c2ccnc(N)n2)s1 | enzyme activity | inhibitor | radiometric | 1 µM | remaining activity | 79%
CC(=O)N1CCC(c2ccc(C(=O)NC3=NCCN3)cc2C(F)(F)F)CC1 | cell-free assay |  | competition with immobilised ligand | 1 µM | remaining binding | 100%
COc1cc(/C=C/C(=O)CC(=O)/C=C/c2ccc(O)c(OC)c2)ccc1O | enzyme activity | inhibitor |  | 1 µM | activity vs control | 82%
CC/C(=N\NC(=O)NCc1cccc(O)c1)c1ccc(O)c(C)c1O | enzyme activity | inhibitor |  | 0.1 µM | inhibition | 1.5%
O=C(NCc1ncc(C(F)(F)F)cc1Cl)c1ccc2c(c1)C1(CCS(=O)(=O)CC1)[C@@H](C1CC1)N2S(=O)(=O)c1ccc(F)cc1 | cell-free assay |  | competition with immobilised ligand | 1 µM | remaining binding | 100%
FC(F)(F)Oc1cccc(-c2cnc3ccc(-c4ccncc4)nn23)c1 | enzyme activity | inhibitor | radiometric | 5 µM | activity vs control | 90%
CC(C)(O)c1cncc(-c2nc3ccc(F)cc3n2C2CC2)c1 | cell-free assay |  | competition with immobilised ligand | 1 µM | remaining binding | 100%
Cc1ccc(NC(=O)c2ccc(CN3CCN(C)CC3)cc2)cc1Nc1nc(-c2cccnc2)cs1 | cell-free assay |  |  | 0.5 µM | remaining signal | 101%
O=C1CCc2cc(Nc3cc(OC4CCOCC4)c([N+](=O)[O-])cc3Cl)ccc2N1 | cell-free assay |  | competition with immobilised ligand | 1 µM | remaining binding | 86%
Cc1ccc(C(=O)NCc2ccsc2)cc1C#Cc1cn(C(C)C)c2ncnc(N)c12 | enzyme activity | inhibitor |  | 1 µM | activity vs control | 108%
Cc1ccc(C(=O)Nc2ccc(CN3CCN(C)CC3)c(C(F)(F)F)c2)cc1C#Cc1cnc2cccnn12 | enzyme activity | inhibitor |  | 23.5 nM | remaining activity | 84%
FC(F)c1nc2ccccc2n1-c1nc(N2CCOCC2)nc(N2CCOCC2)n1 | enzyme activity | inhibitor |  | 10 µM | remaining activity | 93%
Cn1nc(C(=O)NCc2ccc(C(=O)O)cc2)cc1-c1ccc2[nH]ccc2c1 | cell-free assay |  | competition with immobilised ligand | 0.1 µM | remaining binding | 96%
CCN(CC)CCNC(=O)c1c(C)[nH]c(/C=C2\C(=O)Nc3ccc(F)cc32)c1C | enzyme activity | inhibitor |  | 10 µM | inhibition | 29%
CC(C)(C)C(=O)c1sc(NC2CCCCC2)nc1N | enzyme activity | inhibitor |  | 10 µM | remaining activity | 98%
CS(=O)(=O)NCC[C@H](NC(=O)c1cncc2c1cnn2-c1ccc(F)cc1)c1ccnc(S(C)(=O)=O)c1 | cell-free assay |  | competition with immobilised ligand | 1 µM | remaining binding | 100%
Cc1sc(C(=O)NC2COC2)cc1-n1cc(NC(=O)Nc2c(F)cccc2Cl)cn1 | enzyme activity | inhibitor |  | 10 µM | remaining activity | 99.9%
O=C1NC(=O)c2cc(Nc3ccc(F)cc3)c(Nc3ccc(F)cc3)cc21 | cell-free assay |  |  | 0.5 µM | remaining signal | 106%
